Measurements reported in ChEMBL document CHEMBL4373642, “Fluoroquinolone-derived fluorescent probes for studies of bacterial penetration and efflux” (Medchemcomm, 2019).
Values after ≈ are worked out from the molar mass of the structure shown.

Tests used:
[1] = Drug uptake in Staphylococcus aureus incubated for 30 to 45 mins by Hoechst 33342 and Syto9 staining based confocal microscopy; assay type: ADME
Summary of the method: (§1)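 Colonies from LB agar were grown overnight in CAMHB at 37 °C, diluted ~40-fold and grown to OD600 0.4–0.6. Cells were pelleted, washed in HBSS and incubated with probe (50–100 μM) in HBSS at 37 °C for 30–45 min. […] were stained with Hoechst 33342 (5 μg mL^-1) or Syto-9 (10 μM) for 20 min, and membranes with FM4-64FX (5 μg mL^-1) for 5 min on ice. Samples were mounted and imaged by confocal microscopy.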

[2] = tested on: Pseudomonas aeruginosa; assay: Antibacterial activity against Pseudomonas aeruginosa ATCC 27853 assessed as reduction in bacterial growth incubated for 18 to 24 hrs by broth microdilution method; assay type: functional
Summary of the method: (§2)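 Bacteria grown overnight in cation-adjusted Mueller Hinton broth (CAMHB) at 37 °C, diluted 50-fold and grown 1.5–3 h to mid-log, then inoculated at 5×10^5 CFU mL^-1. Two-fold serial dilutions gave final 0.0039–64 μg mL^-1, plated in duplicate. Incubated 37 °C for 18–24 h.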

[3] = tested on: Staphylococcus aureus; assay: Antibacterial activity against Staphylococcus aureus ATCC 25923 assessed as reduction in bacterial growth incubated for 18 to 24 hrs by broth microdilution method; assay type: functional
Summary of the method: as §2, with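 “h. MIC was the lowest concentration with no visible growth (n ≥ 3).” for “h.”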

[4] = Drug uptake in Escherichia coli AG102 incubated for 30 to 45 mins by Hoechst 33342 and Syto9 staining based confocal microscopy; assay type: ADME; summary of the method: as §1
[5] = tested on: Escherichia coli; assay: Antibacterial activity against Escherichia coli MB5746 harbouring lpxC and tolC double mutant assessed as reduction in bacterial growth incubated for 18 to 24 hrs by broth microdilution method; assay type: functional
Summary of the method: (§3)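 Broth microdilution in cation-adjusted Mueller Hinton broth. Overnight 37 °C cultures were diluted 50-fold and grown 1.5–3 h to mid-log, then seeded at 5×10^5 CFU mL^-1. Compounds were two-fold serially diluted, final range 0.0039–64 μg mL^-1, in duplicate. Plates were incubated at 37 °C for 18–24 h.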

[6] = tested on: Bacillus subtilis; assay: Antibacterial activity against Bacillus subtilis ATCC 6051 assessed as reduction in bacterial growth incubated for 18 to 24 hrs by broth microdilution method; assay type: functional
Summary of the method: as §2, with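 “h. MIC was the lowest concentration with no visible growth (n ≥ 3).” for “h.”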

[7] = tested on: Pseudomonas aeruginosa; assay: Antibacterial activity against Pseudomonas aeruginosa PAO750 PAO397 harbouring delta efflux pump mutant assessed as reduction in bacterial growth incubated for 18 to 24 hrs by broth microdilution method; assay type: functional; summary of the method: as §3
[8] = tested on: Acinetobacter baumannii; assay: Antibacterial activity against Acinetobacter baumannii ATCC 19606 assessed as reduction in bacterial growth incubated for 18 to 24 hrs by broth microdilution method; assay type: functional; settings: ATCC 19606 = CIP 70.34 = JCM 6841
Summary of the method: as §2, with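 “h. MIC was the lowest concentration with no visible growth (n ≥ 3).” for “h.”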

[9] = tested on: Escherichia coli; assay: Antibacterial activity against Escherichia coli ATCC 25922 assessed as reduction in bacterial growth incubated for 18 to 24 hrs by broth microdilution method; assay type: functional; summary of the method: as §2
[10] = tested on: Klebsiella pneumoniae; assay: Antibacterial activity against Klebsiella pneumoniae ATCC 13883 assessed as reduction in bacterial growth incubated for 18 to 24 hrs by broth microdilution method; assay type: functional
Summary of the method: as §2, with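 “h. MIC was the lowest concentration with no visible growth (n ≥ 3).” for “h.”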

[11] = tested on: Escherichia coli; assay: Antibacterial activity against Escherichia coli MB5747 harbouring tolC mutant assessed as reduction in bacterial growth incubated for 18 to 24 hrs by broth microdilution method; assay type: functional; summary of the method: as §3
[12] = tested on: Escherichia coli; assay: Antibacterial activity against Escherichia coli MB4902 harbouring lpxC mutant assessed as reduction in bacterial growth incubated for 18 to 24 hrs by broth microdilution method; assay type: functional; summary of the method: as §3
[13] = tested on: Enterococcus faecium; assay: Antibacterial activity against Enterococcus faecium ATCC 35667 assessed as reduction in bacterial growth incubated for 18 to 24 hrs by broth microdilution method; assay type: functional
Summary of the method: as §2, with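 “h. MIC was the lowest concentration with no visible growth (n ≥ 3).” for “h.”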

[14] = Drug uptake in Escherichia coli AG102 incubated for 30 to 45 mins in presence of CCCP by Hoechst 33342 and Syto9 staining based confocal microscopy; assay type: ADME; summary of the method: as §1

Compound | Drug uptake [1] | MIC [2] | MIC [3] | Drug uptake [4] | MIC [5] | MIC [6] | MIC [7] | MIC [8] | MIC [9] | MIC [10] | MIC [11] | MIC [12] | MIC [13] | Drug uptake [14]
CN(C)c1ccc2c(CC(=O)NCc3cn(CCCN4CCN(c5cc6c(cc5F)c(=O)c(C(=O)O)cn6C5CC5)CC4)nn3)cc(=O)oc2c1 | Active | 32 to 64 µg/mL (≈ 45.8 to 91.6 µM) | 16 µg/mL (≈ 22.9 µM) | Active | 0.5 to 1 µg/mL (≈ 0.716 to 1.43 µM) | 4 µg/mL (≈ 5.72 µM) | 2 to 8 µg/mL (≈ 2.86 to 11.4 µM) | 32 µg/mL (≈ 45.8 µM) | 2 µg/mL (≈ 2.86 µM) | 4 to 32 µg/mL (≈ 5.72 to 45.8 µM) | 0.5 to 1 µg/mL (≈ 0.716 to 1.43 µM) | 2 µg/mL (≈ 2.86 µM) | 32 to 64 µg/mL (≈ 45.8 to 91.6 µM) | 
O=C(O)c1cn(C2CC2)c2cc(N3CCN(CCCn4cc(CNc5ccc([N+](=O)[O-])c6nonc56)nn4)CC3)c(F)cc2c1=O | Active | 32 to 64 µg/mL (≈ 50.6 to 101 µM) | 32 to 64 µg/mL (≈ 50.6 to 101 µM) | Not Active | 0.06 to 0.125 µg/mL (≈ 0.0948 to 0.198 µM) | 8 µg/mL (≈ 12.6 µM) | 4 µg/mL (≈ 6.32 µM) | 32 to 64 µg/mL (≈ 50.6 to 101 µM) | 8 µg/mL (≈ 12.6 µM) | 8 to 16 µg/mL (≈ 12.6 to 25.3 µM) | 0.125 to 0.25 µg/mL (≈ 0.198 to 0.395 µM) | 1 to 4 µg/mL (≈ 1.58 to 6.32 µM) | 32 µg/mL (≈ 50.6 µM) | Active
[N-]=[N+]=NCCCN1CCN(c2cc3c(cc2F)c(=O)c(C(=O)O)cn3C2CC2)CC1 |  | 8 to 64 µg/mL (≈ 19.3 to 154 µM) | 0.25 µg/mL (≈ 0.603 µM) |  | 0.25 to 1 µg/mL (≈ 0.603 to 2.41 µM) | 0.06 to 0.25 µg/mL (≈ 0.145 to 0.603 µM) | 32 to 64 µg/mL (≈ 77.2 to 154 µM) | 0.25 to 0.5 µg/mL (≈ 0.603 to 1.21 µM) | 0.06 to 0.25 µg/mL (≈ 0.145 to 0.603 µM) | 0.125 to 0.25 µg/mL (≈ 0.302 to 0.603 µM) | 0.25 to 1 µg/mL (≈ 0.603 to 2.41 µM) | 0.25 to 1 µg/mL (≈ 0.603 to 2.41 µM) | 16 to 64 µg/mL (≈ 38.6 to 154 µM) | 
O=C(O)c1cn(C2CC2)c2cc(N3CCNCC3)c(F)cc2c1=O [CIPROFLOXACIN] |  |  | 0.125 to 0.5 µg/mL (≈ 0.377 to 1.51 µM) |  |  | 0.06 to 0.313 µg/mL (≈ 0.181 to 0.945 µM) |  | 0.5 to 1 µg/mL (≈ 1.51 to 3.02 µM) |  | 0.015 to 0.06 µg/mL (≈ 0.0453 to 0.181 µM) |  |  | 1 to 8 µg/mL (≈ 3.02 to 24.1 µM) | 
